Holding throughout (type): cell-based
The target in test [1] is T1, Interleukin-5 (Mus musculus) (UniProt P04401).
T1 sequence (whole entry): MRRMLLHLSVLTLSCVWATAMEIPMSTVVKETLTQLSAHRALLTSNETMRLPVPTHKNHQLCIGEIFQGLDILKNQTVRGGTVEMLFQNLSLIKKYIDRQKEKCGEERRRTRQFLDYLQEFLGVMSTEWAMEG
Briefly: Inhibition of interleukin-5 in mouse Y16 cells at 30 uM. The essentials: (§1)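 IL-5-dependent mouse pro-B Y16 cells were incubated with 3 units/mL mIL-5 for 48 h, with or without test sample. Cell metabolism was then read with the tetrazolium salt WST-1 as an index of proliferation.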

For the next test, the target named is T2, Interleukin-5 (Mus musculus, UniProt P04401).
T2 sequence (P04401 whole entry): T1 sequence (whole entry)
In words: Inhibition of interleukin-5 in mouse Y16 cells. The essentials:
as §1

In test [2] the target is T1, Interleukin-5 (Mus musculus). Briefly: Inhibition of interleukin-5 in mouse Y16 cells at 50 uM. The essentials:
as §1

Where “and” joins values, the source holds several entries; their conditions need not be identical. Equal entries are not always repeated.

By inhibition is commonly meant how much of the control response was suppressed. The term IC50 denotes the midpoint of a concentration-inhibition curve. A high value points to a need for much substance. For the molecule `O=c1c(CNCCCCCO)coc2cccc(OCC3CCCCC3)c12`, the inhibition in test [1] amounted to 20%. Moreover, the IC50 at Interleukin-5 was above 50 µM.
For `O=c1c(CNCc2ccccc2)coc2cccc(OCC3CCCCC3)c12` the same measures were 32% and above 50 µM.
For `O=c1c(CNc2ccc(O)cc2)coc2cccc(OCC3CCCCC3)c12` the same measures were 57% and 27.3 µM.
For `COc1ccc(NCc2coc3cccc(OCC4CCCCC4)c3c2=O)cc1` the same measures were 31% and above 50 µM.
On to `O=c1c(CNCCCO)coc2cccc(OCC3CCCCC3)c12`, for which, in test [1], the inhibition was 15%. The IC50 against Interleukin-5 is above 50 µM.
The matching figures for `CC(C)(CO)NCc1coc2cccc(OCC3CCCCC3)c2c1=O`: 63% and 26.4 µM.
The matching figures for `O=c1c(CNC(CO)CC2CCCCC2)coc2cccc(OCC3CCCCC3)c12` (centres undefined): 93% and 17.3 µM.
For `O=c1c(CNCCO)coc2cccc(OCC3CCCCC3)c12` the same measures were 13% and above 50 µM.
In test [1], `O=c1c(CNC(CCO)c2ccccc2)coc2cccc(OCC3CCCCC3)c12` (centres undefined) yielded an inhibition of 30%. Besides, the 50% inhibitory concentration (IC50) at Interleukin-5 is above 50 µM.
The matching figures for `O=c1c(CNCc2ccc(O)cc2)coc2cccc(OCC3CCCCC3)c12`: 50% and 28.5 µM.
For `O=c1c(CNC(CO)c2ccccc2)coc2cccc(OCC3CCCCC3)c12` (centres undefined) the same measures were 88% and 18.5 µM.
For `CC(C)(C)C(CO)NCc1coc2cccc(OCC3CCCCC3)c2c1=O` (centres undefined) the same measures were 65% and 26.2 µM.
For `O=c1c(-c2ccc(O[C@@H]3O[C@H](CO)[C@@H](O)[C@H](O)[C@H]3O)cc2)coc2cc(O)cc(O)c12` [SOPHORICOSIDE], the IC50 on Interleukin-5 is 1.4 µM and 10.6 µM. The inhibition in test [2] worked out at 79.1%.
In test [1], `O=c1c(CNC(CO)Cc2ccccc2)coc2cccc(OCC3CCCCC3)c12` (centres undefined) returned an inhibition of 72%. Moreover, at Interleukin-5, the IC50 stood at 25.7 µM.
For `O=c1c(CNc2ccccc2)coc2cccc(OCC3CCCCC3)c12` the same measures were 14% and above 50 µM.
For `CCCC(CO)NCc1coc2cccc(OCC3CCCCC3)c2c1=O` (centres undefined) the same measures were 13% and above 50 µM.
For `COc1ccc(CNCc2coc3cccc(OCC4CCCCC4)c3c2=O)cc1` the same measures were 43% and above 30 µM.
